Test results as given in paper PMC9989852 (Food and chemical toxicology : an international journal …, 2022).

Key:
[1] = ref Russell et al., 2015, Xu et al., 2020; cited from earlier work
spleen = assay: Spleen phenotyping by flow cytometry after 28-day dermal exposure; assay type: in vivo, B6C3F1 mice; details: 28 days
How it was run: (§1)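 Female B6C3F1 mice (5/group) received 25 μl/ear daily to the dorsal ears in acetone. About 24 h after the last dose, tissues went into RPMI: both auricular dLNs, half spleen and one ear pinna. Single-cell suspensions were acquired on an LSR II, with populations gated per supplemental strategy and FMO gating controls. Results are mean ± SE, n=5, by one-way ANOVA.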

ear pinna = assay: Skin; assay type: in vivo, B6C3F1 mice; details: dermal, 28 days
How it was run: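 Dosing was daily topical to both dorsal ears (25 μl/ear, acetone vehicle) in female B6C3F1 mice. Liver caudate lobe or half ear pinna was stored in RNAlater and homogenized in RLT buffer. RNA was isolated on RNeasy columns with DNase, and 1–2 μg was reverse-transcribed. TaqMan real-time PCR was read as 2−ΔΔCT vs vehicle, normalized to β-actin. Statistics: ANOVA/Dunnett's, or Kruskal-Wallis/Dunn's for unequal variance.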

[2] = test system: auricular draining lymph nodes (dLNs); assay: Draining lymph node phenotyping by flow cytometry after 28-day dermal exposure; assay type: in vivo, B6C3F1 mice; details: 28 days
How it was run: as §1

[3] = PFAS concentration in serum; assay type: in vivo, B6C3F1 mice; details: 1.25%–5%, dermal, 28 days
How it was run: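 Serum came by cardiac puncture about 24 h after the final daily ear dose (25 μl/ear, acetone vehicle; female B6C3F1 mice). Samples underwent solid-phase extraction and LC/MS/MS. Short-chain analytes were quantified as linear isomer only; the legacy comparator was quantified as linear plus branched. Data are mean ± SE of 4–5 mice, one-way ANOVA with Dunnett's vs vehicle.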

B6C3F1 mice = assay: Organ weights and body weight after 28-day dermal exposure; assay type: in vivo; details: 28 days
kidney, spleen = assay: Kidney and spleen histopathology after 28-day dermal exposure; assay type: in vivo, B6C3F1 mice; details: 1.25–5%, 28 days, data not shown
How it was run: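 Female B6C3F1 mice (5/group) received 25 μl/ear on the dorsal ear surfaces daily, with acetone as vehicle. Tissues were formalin-fixed about 24 h after the last dose: liver remainder, half spleen, right kidney and half ear pinna. Sections were paraffin-embedded, cut at 5 μm and stained with H&E. A veterinary pathologist read them per STP guideline and graded 1 (minimal) to 5 (severe) by extent.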

pH of PFAS = assay type: physicochemical; details: PFAS (5%) in PBS, free acid form

## O=C(O)C(F)(F)C(F)(F)C(F)(F)C(F)(F)C(F)(F)C(F)(F)F [PFHpA, Perfluoroheptanoic acid]
[1]
  estimated half-life in humans: 62 to 70 days
spleen; 1.25%
  spleen MFI of CD86 on B-cells: increase
  spleen frequency of CD8^+ T-cells: significant decrease
  spleen frequency of eosinophils: significant decrease
spleen; 2.5%
  spleen MFI of CD86 on B-cells: increase
  spleen MFI of MHCII on B-cells: increase
spleen; 5%
  spleen MFI of CD86 on B-cells: increase
  spleen MFI of MHCII on B-cells: increase
  spleen NK cell frequency: increase
  spleen frequency of B-cells: significant decrease
  spleen frequency of total DCs: increase
  spleen number of NK cells: increase
Ear pinna; 1.25–5%
  skin PPARα gene expression: no significant decrease
  skin Pparδ gene expression: no changes
Ear pinna; 2.5%
  skin Flg gene expression: increased
  skin Krt10 gene expression: increased
  skin Pparγ gene expression: decreased
Ear pinna; 5%
  skin Flg gene expression: increased
  skin Krt10 gene expression: increased
  skin Lor gene expression: increased
  skin Pparγ gene expression: decreased
  skin S100a8 gene expression, increase: 6.7 fold
  skin Serpine1 gene expression, increase: 1.7 fold
  skin Tslp gene expression, increase: 5.1 fold
[2]; 1.25%
  dLN B-cells cell number: 5.40 ± 0.44 × 10^5
  dLN B-cells frequency: 13.44 ± 1.00%
  dLN CD4^+ cell number: 1.77 ± 0.17 × 10^6
  dLN CD4^+ frequency: 43.44 ± 1.00%
  dLN CD8^+ cell number: 11.50 ± 0.97 × 10^5
  dLN CD8^+ frequency: 28.26 ± 0.62%
  dLN CD11b+ cell number: 3.18 ± 0.81 × 10^4
  dLN CD11b+ frequency: 0.74 ± 0.16%
  dLN CD86 B-cells: 851.20 ± 55.68 MFI
  dLN CD86 DCs: 22.90 ± 1.99 MFI x 10^2
  dLN Dendritic Cells cell number: 15.60 ± 6.03 × 10^4
  dLN Dendritic Cells frequency: 4.23 ± 1.95%
  dLN Eosinophils cell number: 7.53 ± 1.81 × 10^2
  dLN MHCII B-cells: 33.30 ± 3.62 MFI × 10^2
  dLN NK cell number: 1.84 ± 0.21 × 10^4
  dLN NK frequency: 0.45 ± 0.03 %
  dLN Neutrophils cell number: 8.55 ± 1.38 × 10^2
  dLN Total Cellularity: 4.05 ± 0.31 × 10^6
[2]; 2.5%
  dLN B-cells cell number: 8.69 ± 0.16 × 10^5
  dLN B-cells frequency: 14.86 ± 0.84%
  dLN CD4^+ cell number: 2.47 ± 0.44 × 10^6
  dLN CD4^+ frequency: 41.54 ± 0.58%
  dLN CD8^+ cell number: 17.20 ± 3.10 × 10^5
  dLN CD8^+ frequency: 28.6 ± 0.62%
  dLN CD11b+ cell number: 6.87 ± 1.47 × 10^4
  dLN CD11b+ frequency: 1.09 ± 0.09%
  dLN CD86 B-cells: 908.40 ± 44.09 MFI
  dLN CD86 DCs: 25.10 ± 0.72 MFI x 10^2
  dLN Dendritic Cells cell number: 9.50 ± 1.42 × 10^4
  dLN Dendritic Cells frequency: 1.70 ± 0.17%
  dLN Eosinophils cell number: 20.40 ± 3.85 × 10^2
  dLN MHCII B-cells: 44.30 ± 4.02 MFI × 10^2
  dLN NK cell number: 3.23 ± 0.68 × 10^4
  dLN NK frequency: 0.53 ± 0.03%
  dLN Neutrophils cell number: 9.51 ± 1.88 × 10^2
  dLN Total Cellularity: 5.97 ± 1.06 × 10^6
[2]; 5%
  dLN B-cells cell number: 11.50 ± 1.39 × 10^5
  dLN B-cells frequency: 14.70 ± 0.13%
  dLN CD4^+ cell number: 3.03 ± 0.31 × 10^6
  dLN CD4^+ frequency: 39.24 ± 0.83 %
  dLN CD8^+ cell number: 22.10 ± 2.59 × 10^5
  dLN CD8^+ frequency: 28.36 ± 0.20%
  dLN CD11b+ cell number: 13.40 ± 1.96 × 10^4
  dLN CD11b+ frequency: 1.69 ± 0.10 %
  dLN CD86 B-cells: 879.80 ± 40.32 MFI
  dLN CD86 DCs: 28.50 ± 0.78 MFI x 10^2
  dLN Dendritic Cells cell number: 18.20 ± 3.38 × 10^4
  dLN Dendritic Cells frequency: 2.28 ± 0.20%
  dLN Eosinophils cell number: 22.80 ± 6.04 × 10^2
  dLN MHCII B-cells: 43.10 ± 1.85 MFI × 10^2
  dLN MHCII DCs: 58.90 ± 2.65 MFI × IQ^2
  dLN NK cell number: 4.78 ± 0.67 × 10^4
  dLN NK frequency: 0.61 ± 0.04%
  dLN Total Cellularity: 7.78 ± 0.90 × 10^6
[3]
  PFAS serum concentration vs vehicle: significant increase
B6C3F1 mice; 1.25–5%
  body weight or overt signs of toxicity: no changes
B6C3F1 mice; 2.5%, not dose dependent
  thymus weights (% body weight): significantly increased
B6C3F1 mice; 5%
  Liver weight (% body weight), increase vs vehicle-treated mice: 18%
  kidney weights (% body weight): significantly increased
kidney, spleen
  microscopic observations in the kidney or the spleen: No PFPeA, PFHxA, or PFHpA-related microscopic observations
pH of PFAS
  pH: 1.49
